Reference: ChEMBL document CHEMBL2086222, “Bioassay-guided isolation of prenylated xanthones and polycyclic acylphloroglucinols from the leaves of Garcinia nujiangensis” (J Nat Prod, 2012)
Active and inactive are the calls of the source.

Tests used:
[1] = Cytotoxicity against human MIHA cells assessed as reduction in cell viability at 5 to 40 uM after 72 hrs by MTT assay; type: cell-based
Summary of the method: (§1)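 Cells in RPMI 1640, DMEM or DMEM/F12 with 10% FBS, 37 °C, 5% CO2. Plated at 5 × 10^3 cells/well and attached overnight. Exposed 72 h to 5, 10, 20 or 40 μM from DMSO stocks diluted in medium. MTT (5 mg/mL stock in PBS) added for 4 h at 37 °C, formazan dissolved in DMSO, A490 read. Untreated cells taken as 100%.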

[2] = system: MCF7; assay: Cytotoxicity against human MCF7 cells assessed as reduction in cell viability at 5 to 40 uM after 72 hrs by MTT assay; type: functional, cell-based; summary of the method: as §1
[3] = system: PANC-1; assay: Cytotoxicity against human PANC1 cells assessed as reduction in cell viability at 5 to 40 uM after 72 hrs by MTT assay; type: functional, cell-based; summary of the method: as §1
[4] = system: U-87MG ATCC; assay: Cytotoxicity against human U87 cells assessed as reduction in cell viability at 5 to 40 uM after 72 hrs by MTT assay; type: functional, cell-based; summary of the method: as §1
[5] = system: BXPC-3; assay: Cytotoxicity against human BxPC3 cells assessed as reduction in cell viability at 5 to 40 uM after 72 hrs by MTT assay; type: functional, cell-based; summary of the method: as §1
[6] = system: HepG2; assay: Cytotoxicity against human HepG2 cells assessed as reduction in cell viability at 5 to 40 uM after 72 hrs by MTT assay; type: functional, cell-based; summary of the method: as §1
[7] = system: MDA-MB-231; assay: Cytotoxicity against human MDA-MB-231 cells assessed as reduction in cell viability at 5 to 40 uM after 72 hrs by MTT assay; type: functional, cell-based; summary of the method: as §1
[8] = system: AGS; assay: Cytotoxicity against human AGS cells assessed as reduction in cell viability at 5 to 40 uM after 72 hrs by MTT assay; type: functional, cell-based; summary of the method: as §1
[9] = system: A-375; assay: Cytotoxicity against human A375 cells assessed as reduction in cell viability at 5 to 40 uM after 72 hrs by MTT assay; type: functional, cell-based; summary of the method: as §1
[10] = system: A549; assay: Cytotoxicity against human A549 cells assessed as reduction in cell viability at 5 to 40 uM after 72 hrs by MTT assay; type: functional, cell-based; summary of the method: as §1
[11] = system: SMMC-7721; assay: Cytotoxicity against human SMMC7721 cells assessed as reduction in cell viability at 5 to 40 uM after 72 hrs by MTT assay; type: functional, cell-based; summary of the method: as §1
[12] = system: NCI-H2126; assay: Cytotoxicity against human NCI-H2126 cells assessed as reduction in cell viability at 5 to 40 uM after 72 hrs by MTT assay; type: functional, cell-based; summary of the method: as §1
[13] = system: SMMC-7721; assay: Cytotoxicity against human SMMC7721 cells assessed as reduction in cell viability after 72 hrs by MTT assay; type: functional, cell-based; conditions: SMMC-7721, 72 h; summary of the method: as §1
[14] = system: NCI-H2126; assay: Cytotoxicity against human NCI-H2126 cells assessed as reduction in cell viability after 72 hrs by MTT assay; type: functional, cell-based; conditions: NCI-H2126, 72 h; summary of the method: as §1
[15] = system: AGS; assay: Cytotoxicity against human AGS cells assessed as reduction in cell viability after 72 hrs by MTT assay; type: functional, cell-based; summary of the method: as §1
[16] = system: BXPC-3; assay: Cytotoxicity against human BxPC3 cells assessed as reduction in cell viability after 72 hrs by MTT assay; type: functional, cell-based; conditions: BXPC-3, 72 h; summary of the method: as §1
[17] = system: A-375; assay: Cytotoxicity against human A375 cells assessed as reduction in cell viability after 72 hrs by MTT assay; type: functional, cell-based; conditions: A-375, 72 h; summary of the method: as §1
[18] = system: PANC-1; assay: Cytotoxicity against human PANC1 cells assessed as reduction in cell viability after 72 hrs by MTT assay; type: functional, cell-based; conditions: PANC-1, 72 h; summary of the method: as §1
[19] = system: A549; assay: Cytotoxicity against human A549 cells assessed as reduction in cell viability after 72 hrs by MTT assay; type: functional, cell-based; conditions: A549, 72 h
Summary of the method: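 Human lung line cultured in RPMI 1640, DMEM or DMEM/F12 with 10% FBS at 37 °C, 5% CO2. 5 × 10^3 cells/well plated and left to attach overnight. Compound taken from DMSO stock, diluted in medium, tested at 5, 10, 20 and 40 μM for 72 h. MTT (5 mg/mL stock) added for 4 h at 37 °C. Formazan dissolved in DMSO, absorbance read at 490 nm. Untreated cells set as 100%.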

C=C(C)CCC(C[C@]12C[C@@H]3[C@H](C=C(C)C)[C@](C(=O)c4ccc(O)c(O)c4)(C1=O)C(=O)[C@](CC=C(C)C)(C2=O)C3(C)C)C(=C)C (stereo partly specified)
active: Activity [2] | Activity [3] | Activity [4] | Activity [5] | Activity [6] | Activity [7] | Activity [8] | Activity [9] | Activity [10] | Activity [11] | Activity [12]
Non-toxic: Activity [1]

C=C(C)CC[C@H]1C[C@@]23C[C@@H](CC=C(C)C)C(C)(C)[C@@](CC=C(C)C)(C(=O)C(C(=O)c4ccc(O)c(O)c4)=C2OC1(C)C)C3=O
Non-toxic: Activity [1]
active: Activity [2] | Activity [3] | Activity [4] | Activity [5] | Activity [6] | Activity [7] | Activity [8] | Activity [9] | Activity [10] | Activity [11] | Activity [12]

C=C(C)[C@@H](CC=C(C)C)C[C@@]12C[C@H](CC=C(C)C)C(C)(C)[C@@](CC=C(C)C)(C(=O)C(C(=O)c3ccc(O)c(O)c3)=C1O)C2=O
active: Activity [2] | Activity [3] | Activity [4] | Activity [5] | Activity [6] | Activity [7] | Activity [8] | Activity [9] | Activity [10] | Activity [11] | Activity [12]
Non-toxic: Activity [1]

CC(C)=CC[C@H]1C[C@@]23C[C@H](CC=C(C)C)C(C)(C)[C@@](CC=C(C)C)(C(=O)C(C(=O)c4ccc(O)c(O)c4)=C2OC1(C)C)C3=O
Non-toxic: Activity [1]
active: Activity [2] | Activity [3] | Activity [4] | Activity [5] | Activity [6] | Activity [7] | Activity [8] | Activity [9] | Activity [10] | Activity [11] | Activity [12]

C=C(C)CCC(C[C@@]12C[C@H](CC=C(C)C)C(C)(C)[C@@](CC=C(C)C)(C1=O)c1oc3cc(O)c(O)cc3c(=O)c1C2=O)C(=C)C (relative stereo)
active: Activity [2] | Activity [3] | Activity [4] | Activity [5] | Activity [6] | Activity [7] | Activity [8] | Activity [9] | Activity [10] | Activity [11] | Activity [12]
Non-toxic: Activity [1]

C=C(C)CCC(C[C@@]12C[C@@H](CC=C(C)C)C(C)(C)[C@@](CC=C(C)C)(C(=O)c3c1oc1cc(O)c(O)cc1c3=O)C2=O)C(=C)C (relative stereo)
active: Activity [2] | Activity [3] | Activity [4] | Activity [5] | Activity [6] | Activity [7] | Activity [8] | Activity [9] | Activity [10] | Activity [11] | Activity [12]
Non-toxic: Activity [1]

C=C(C)CCC(C[C@]12C[C@H](CC=C(C)C)C(C)(C)[C@@]3(C[C@@H](C(C)(C)O)OC3=C(C(=O)c3ccc(O)c(O)c3)C1=O)C2=O)C(=C)C (relative stereo)
Non-toxic: Activity [1]
active: Activity [2] | Activity [3] | Activity [4] | Activity [5] | Activity [6] | Activity [7] | Activity [8] | Activity [9] | Activity [10] | Activity [11] | Activity [12]

CC(C)=CC[C@H]1C[C@@]23C[C@@H](CC=C(C)C)C(C)(C)[C@@](CC=C(C)C)(C(=O)C(C(=O)c4ccc(O)c(O)c4)=C2OC1(C)C)C3=O [CAMBOGIN]
Non-toxic: Activity [1]
active: Activity [2] | Activity [3] | Activity [4] | Activity [5] | Activity [6] | Activity [7] | Activity [8] | Activity [9] | Activity [10] | Activity [11] | Activity [12]

C=C(C)CC[C@@H]1C[C@]23C[C@H](CC=C(C)C)C(C)(C)[C@](CC=C(C)C)(C(=O)C(C(=O)c4ccc(O)c(O)c4)=C2OC1(C)C)C3=O [CYCLOXANTHOCHYMOL]
active: Activity [2] | Activity [3] | Activity [4] | Activity [5] | Activity [6] | Activity [7] | Activity [8] | Activity [9] | Activity [10] | Activity [11] | Activity [12]
Non-toxic: Activity [1]

C=C(C)[C@@H]1C[C@]23C[C@H](CC=C(C)C)C(C)(C)[C@](CC=C(C)C)(C(=O)C(C(=O)c4ccc(O)c(O)c4)=C2O[C@H]1C=C(C)C)C3=O [GARCINIALIPTONE B]
Non-toxic: Activity [1]
active: Activity [2] | Activity [3] | Activity [4] | Activity [5] | Activity [6] | Activity [7] | Activity [8] | Activity [9] | Activity [10] | Activity [11] | Activity [12]

CC1(C)C=Cc2c(cc(O)c3c(=O)c4ccc(O)c(O)c4oc23)O1 [ISOJACAREUBIN]
Non-toxic: Activity [1]

O=c1c(O)c(-c2ccc(O)cc2)oc2cc(O)cc(O)c12 [KAEMPFEROL]
Non-toxic: Activity [1]
active: Activity [2] | Activity [3] | Activity [4] | Activity [5] | Activity [6] | Activity [7] | Activity [8] | Activity [9] | Activity [10] | Activity [11] | Activity [12]

COc1c(O)c(O)c2c(=O)c3c(CC=C(C)C)c(CC=C(C)C)c(O)c(O)c3oc2c1CC=C(C)C [NUJIANGEXANTHONE A]
active: Activity [2] | Activity [3] | Activity [4] | Activity [5] | Activity [6] | Activity [7] | Activity [8] | Activity [9] | Activity [10] | Activity [11] | Activity [12]
Non-toxic: Activity [1]

COc1c(OC)c(O)c2c(=O)c3c(CC=C(C)C)c(CC=C(C)C)c(O)c(O)c3oc2c1CC=C(C)C [NUJIANGEXANTHONE B]
Non-toxic: Activity [1]
active: Activity [2] | Activity [3] | Activity [4] | Activity [5] | Activity [6] | Activity [7] | Activity [8] | Activity [9] | Activity [10] | Activity [11] | Activity [12]

CC(=O)O[C@H]1C(=O)[C@@]2(C)[C@H]([C@H](OC(=O)c3ccccc3)[C@]3(O)C[C@H](OC(=O)[C@H](O)[C@@H](NC(=O)c4ccccc4)c4ccccc4)C(C)=C1C3(C)C)[C@]1(OC(C)=O)CO[C@@H]1C[C@@H]2O [PACLITAXEL]
1600 nM: IC50 [15]
90 nM: IC50 [16]
2500 nM: IC50 [14]
260 nM: IC50 [18]
720 nM: IC50 [19]
150 nM: IC50 [13]
9.2 nM: IC50 [17]

COc1cc2c(=O)c3c(O)c(CC=C(C)C)c(O)c(CC=C(C)C)c3oc2c(O)c1O [XANTHONE V2A]
active: Activity [2] | Activity [3] | Activity [4] | Activity [5] | Activity [6] | Activity [7] | Activity [8] | Activity [9] | Activity [10] | Activity [11] | Activity [12]
Non-toxic: Activity [1]
